Assay results as given in ChEMBL document CHEMBL1139546, “Radiosynthesis and evaluation of [11C]-(+)-4-propyl-3,4,4a,5,6,10b-hexahydro-2H-naphtho[1,2-b][1,4]oxazin-9-ol as a potential radiotracer for in vivo imaging of the dopamine D2 high-affinity state with positron emission tomography” (2005).

What was measured:
[1] = biological target: D(1A) dopamine receptor (Rattus norvegicus) (UniProt P18901); conditions: Brain, at 1 mg/kg
[2] = Percent change in rat brain dopamine D2/sigma receptor binding after in rat brain after 0.2 mg/kg haloperidol treatment; type: functional
In short: (§1)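 Male Sprague-Dawley rats (230-280 g), groups of 4-5, given the challenge agent in saline (1 mL/kg, iv unless otherwise stated) 25-30 min before tail-vein [11C] tracer, 25-30 MBq (1-2 nmol) in buffered saline. A saline control group was run each time. Killed 60 min post-injection. Striatum and cerebellum counted by gamma counter. Specific binding = (%ID/g striatum − %ID/g cerebellum)/%ID/g cerebellum.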

[3] = test system: Rattus norvegicus; assay: Effect on compound specific binding to dopamine release in rat brain upon pre-treatment with 2 mg/kg amphetamine; type: functional
In short: as §1

[4] = Percent change in rat brain dopamine D2/sigma receptor binding after in rat brain after 1 mg/kg haloperidol treatment; type: functional
In short: as §1

[5] = test system: Rattus norvegicus; assay: Effect on compound specific binding to dopamine release in rat brain upon pre-treatment with 4 mg/kg amphetamine; type: functional
In short: as §1

[6] = biological target: T1, Dopamine receptor D2 and D3 (Rattus norvegicus) (UniProt P19020+P61169); conditions: Brain, at 0.2 mg/kg
[7] = biological target: Sodium-dependent dopamine transporter (Rattus norvegicus) (UniProt P23977); conditions: Brain, at 2 mg/kg
[8] = biological target: Sodium-dependent dopamine transporter (Rattus norvegicus) (UniProt P23977); conditions: Brain, at 0.5 mg/kg
[9] = biological target: T2, Alpha-2A adrenergic receptor (Rattus norvegicus) (UniProt P22909); conditions: Brain, at 0.1 mg/kg
T2 sequence (whole entry): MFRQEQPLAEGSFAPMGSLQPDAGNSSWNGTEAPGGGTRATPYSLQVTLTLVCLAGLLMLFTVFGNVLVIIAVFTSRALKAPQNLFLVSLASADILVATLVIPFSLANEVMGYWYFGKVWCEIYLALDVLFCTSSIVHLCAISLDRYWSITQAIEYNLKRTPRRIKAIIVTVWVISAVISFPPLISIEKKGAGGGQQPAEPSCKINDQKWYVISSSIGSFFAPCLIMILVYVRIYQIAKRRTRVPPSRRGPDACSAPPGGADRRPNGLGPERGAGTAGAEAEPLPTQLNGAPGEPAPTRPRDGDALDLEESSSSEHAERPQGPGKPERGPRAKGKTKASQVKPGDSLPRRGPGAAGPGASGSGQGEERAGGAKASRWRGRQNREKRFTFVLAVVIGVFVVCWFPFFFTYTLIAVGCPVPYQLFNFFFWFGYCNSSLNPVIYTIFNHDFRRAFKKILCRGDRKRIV

[10] = test system: Rattus norvegicus; assay: Effect on compound specific binding to rat brain upon pre-treatment with 2 mg/kg reserpine and 250 mg/kg AMPT; type: functional
In short: (§2)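 Male Sprague-Dawley rats, four groups of five: reserpine (2 mg/kg sc) 24 h before tracer then AMPT (250 mg/kg ip) 1 h before; reserpine then saline; saline then AMPT; saline twice as controls. Tracer given iv via tail vein. Killed 60 min post-injection. Striatal and cerebellar %ID/g counted. Specific binding ratio = (striatum − cerebellum)/cerebellum.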

[11] = biological target: Sodium-dependent dopamine transporter (Rattus norvegicus) (UniProt P23977); conditions: Brain, at 1 mg/kg
[12] = biological target: T2, Alpha-2A adrenergic receptor (Rattus norvegicus); conditions: Brain, at 2 mg/kg
[13] = biological target: Tyrosine 3-monooxygenase (Rattus norvegicus) (UniProt P04177); conditions: Brain, at 250 mg/kg
[14] = biological target: T1, Dopamine receptor D2 and D3 (Rattus norvegicus); conditions: Brain, at 0.01 mg/kg
[15] = test system: Rattus norvegicus; assay: Effect on compound specific binding to dopamine release in rat brain upon pre-treatment with 0.25 mg/kg amphetamine; type: functional
In short: as §1

[16] = test system: Rattus norvegicus; assay: Effect on compound specific binding to dopamine release in rat brain upon pre-treatment with 0.5 mg/kg amphetamine; type: functional
In short: as §1

[17] = test system: Rattus norvegicus; assay: Effect on compound specific binding to rat brain upon pre-treatment with 2 mg/kg reserpine; type: functional
In short: as §2

[18] = biological target: Sodium-dependent dopamine transporter (Rattus norvegicus) (UniProt P23977); conditions: Brain, at 10 mg/kg
[19] = test system: Rattus norvegicus; assay: Effect on compound specific binding to dopamine release in rat brain upon pre-treatment with 1 mg/kg amphetamine; type: functional
In short: as §1

[20] = biological target: T1, Dopamine receptor D2 and D3 (Rattus norvegicus); conditions: Brain, at 1 mg/kg
[21] = biological target: T1, Dopamine receptor D2 and D3 (Rattus norvegicus); conditions: Brain, at 0.04 mg/kg
[22] = biological target: T3, 5-hydroxytryptamine receptor 1A (Rattus norvegicus) (UniProt P19327); conditions: Brain, at 1 mg/kg
T3 sequence (whole entry): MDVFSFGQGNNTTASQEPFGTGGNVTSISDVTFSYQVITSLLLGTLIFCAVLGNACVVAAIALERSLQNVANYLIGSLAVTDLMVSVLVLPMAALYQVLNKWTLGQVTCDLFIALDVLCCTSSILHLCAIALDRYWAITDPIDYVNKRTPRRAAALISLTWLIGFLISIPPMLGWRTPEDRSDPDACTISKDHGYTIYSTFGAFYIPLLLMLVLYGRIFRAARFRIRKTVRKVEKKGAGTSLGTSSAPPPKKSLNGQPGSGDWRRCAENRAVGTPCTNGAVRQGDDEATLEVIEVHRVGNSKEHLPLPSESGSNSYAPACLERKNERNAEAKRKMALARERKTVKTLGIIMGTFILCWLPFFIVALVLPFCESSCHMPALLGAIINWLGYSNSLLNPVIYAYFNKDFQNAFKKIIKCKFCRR

[23] = biological target: Adrenergic receptor alpha-2 (Rattus norvegicus) (UniProt P22086+P19328+P22909); conditions: Brain, at 1 mg/kg
[24] = test system: Rattus norvegicus; assay: Effect on compound specific binding to dopamine release in rat brain upon pre-treatment with 0.1 mg/kg amphetamine; type: functional
In short: as §1

[25] = biological target: Sodium-dependent dopamine transporter (Rattus norvegicus) (UniProt P23977); conditions: Brain, at 5 mg/kg
[26] = biological target: Sigma non-opioid intracellular receptor 1 (Rattus norvegicus) (UniProt Q9R0C9); conditions: Brain, at 1 mg/kg
Sigma non-opioid intracellular receptor 1 (Rattus norvegicus), sequence (Q9R0C9 whole entry): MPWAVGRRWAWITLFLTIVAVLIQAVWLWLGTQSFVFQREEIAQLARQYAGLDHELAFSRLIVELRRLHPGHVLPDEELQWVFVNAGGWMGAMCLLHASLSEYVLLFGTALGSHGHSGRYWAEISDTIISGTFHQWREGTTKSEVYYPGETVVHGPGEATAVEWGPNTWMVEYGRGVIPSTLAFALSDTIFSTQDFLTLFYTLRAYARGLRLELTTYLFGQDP

Sodium-dependent dopamine transporter (Rattus norvegicus), sequence (P23977 whole entry): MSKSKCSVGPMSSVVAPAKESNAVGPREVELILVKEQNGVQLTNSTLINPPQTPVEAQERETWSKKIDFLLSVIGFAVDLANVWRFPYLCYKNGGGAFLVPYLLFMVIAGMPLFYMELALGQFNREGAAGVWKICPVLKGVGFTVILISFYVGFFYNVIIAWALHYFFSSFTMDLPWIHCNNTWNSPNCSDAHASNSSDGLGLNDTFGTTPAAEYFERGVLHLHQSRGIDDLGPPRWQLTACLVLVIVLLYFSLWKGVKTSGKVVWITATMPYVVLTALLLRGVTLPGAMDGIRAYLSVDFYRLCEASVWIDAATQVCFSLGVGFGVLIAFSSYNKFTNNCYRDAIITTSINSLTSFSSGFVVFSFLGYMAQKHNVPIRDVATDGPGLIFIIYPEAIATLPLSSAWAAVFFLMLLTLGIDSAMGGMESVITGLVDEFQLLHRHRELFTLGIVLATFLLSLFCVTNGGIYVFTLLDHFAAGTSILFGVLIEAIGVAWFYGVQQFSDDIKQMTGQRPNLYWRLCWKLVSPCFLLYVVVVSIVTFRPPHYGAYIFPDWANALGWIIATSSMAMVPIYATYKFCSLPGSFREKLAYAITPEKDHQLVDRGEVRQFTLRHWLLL
T1 sequence (P19020 whole entry, looked up): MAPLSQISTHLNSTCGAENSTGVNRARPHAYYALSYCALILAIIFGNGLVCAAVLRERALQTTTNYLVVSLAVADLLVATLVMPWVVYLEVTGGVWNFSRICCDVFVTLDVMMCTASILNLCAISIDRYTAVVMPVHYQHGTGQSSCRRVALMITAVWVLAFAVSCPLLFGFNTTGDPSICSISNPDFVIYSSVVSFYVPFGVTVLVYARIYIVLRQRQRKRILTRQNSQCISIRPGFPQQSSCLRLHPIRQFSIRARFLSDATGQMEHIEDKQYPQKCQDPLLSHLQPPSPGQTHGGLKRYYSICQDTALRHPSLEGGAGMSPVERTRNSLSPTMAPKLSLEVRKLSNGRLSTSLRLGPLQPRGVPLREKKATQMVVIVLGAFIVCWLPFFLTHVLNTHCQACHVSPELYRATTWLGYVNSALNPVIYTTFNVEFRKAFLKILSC
T1 sequence (P61169 whole entry, looked up): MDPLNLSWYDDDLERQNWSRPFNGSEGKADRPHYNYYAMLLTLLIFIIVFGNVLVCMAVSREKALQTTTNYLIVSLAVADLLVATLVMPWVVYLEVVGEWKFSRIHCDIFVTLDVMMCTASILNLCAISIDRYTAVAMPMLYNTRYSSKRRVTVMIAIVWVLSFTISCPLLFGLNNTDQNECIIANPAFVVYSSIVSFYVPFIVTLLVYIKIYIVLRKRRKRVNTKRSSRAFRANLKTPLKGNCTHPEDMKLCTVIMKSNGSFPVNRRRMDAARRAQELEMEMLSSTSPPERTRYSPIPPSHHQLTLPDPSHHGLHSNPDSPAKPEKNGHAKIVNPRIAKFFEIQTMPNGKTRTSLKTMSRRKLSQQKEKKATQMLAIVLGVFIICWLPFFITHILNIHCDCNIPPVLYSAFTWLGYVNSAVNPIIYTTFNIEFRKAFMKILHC
D(1A) dopamine receptor (Rattus norvegicus), sequence (P18901 whole entry): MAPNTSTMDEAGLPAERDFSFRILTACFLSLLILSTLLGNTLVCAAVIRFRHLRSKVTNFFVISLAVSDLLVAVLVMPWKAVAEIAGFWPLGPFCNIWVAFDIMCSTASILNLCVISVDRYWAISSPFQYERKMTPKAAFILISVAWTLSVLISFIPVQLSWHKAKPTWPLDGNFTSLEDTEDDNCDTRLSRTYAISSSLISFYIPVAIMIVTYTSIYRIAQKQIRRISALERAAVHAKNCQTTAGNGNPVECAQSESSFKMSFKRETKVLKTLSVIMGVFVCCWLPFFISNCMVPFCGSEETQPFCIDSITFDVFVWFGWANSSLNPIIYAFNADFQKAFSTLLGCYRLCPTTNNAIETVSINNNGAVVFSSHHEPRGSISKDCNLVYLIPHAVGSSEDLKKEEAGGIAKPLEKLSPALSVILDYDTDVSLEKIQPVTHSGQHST
Adrenergic receptor alpha-2 (Rattus norvegicus), sequence (P19328 whole entry, looked up, one chain of several): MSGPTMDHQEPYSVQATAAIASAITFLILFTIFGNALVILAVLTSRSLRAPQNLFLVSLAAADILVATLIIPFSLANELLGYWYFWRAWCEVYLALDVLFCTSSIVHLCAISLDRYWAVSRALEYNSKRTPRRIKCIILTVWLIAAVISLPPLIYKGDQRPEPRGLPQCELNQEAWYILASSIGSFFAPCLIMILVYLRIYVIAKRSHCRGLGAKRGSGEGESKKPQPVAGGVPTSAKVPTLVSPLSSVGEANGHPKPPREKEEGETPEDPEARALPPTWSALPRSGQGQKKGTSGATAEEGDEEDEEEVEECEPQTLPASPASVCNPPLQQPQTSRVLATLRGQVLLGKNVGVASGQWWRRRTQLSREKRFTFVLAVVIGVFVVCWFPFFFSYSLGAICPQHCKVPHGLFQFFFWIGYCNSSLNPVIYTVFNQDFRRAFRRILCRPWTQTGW
Adrenergic receptor alpha-2 (Rattus norvegicus), sequence (P22086 whole entry, looked up, one chain of several): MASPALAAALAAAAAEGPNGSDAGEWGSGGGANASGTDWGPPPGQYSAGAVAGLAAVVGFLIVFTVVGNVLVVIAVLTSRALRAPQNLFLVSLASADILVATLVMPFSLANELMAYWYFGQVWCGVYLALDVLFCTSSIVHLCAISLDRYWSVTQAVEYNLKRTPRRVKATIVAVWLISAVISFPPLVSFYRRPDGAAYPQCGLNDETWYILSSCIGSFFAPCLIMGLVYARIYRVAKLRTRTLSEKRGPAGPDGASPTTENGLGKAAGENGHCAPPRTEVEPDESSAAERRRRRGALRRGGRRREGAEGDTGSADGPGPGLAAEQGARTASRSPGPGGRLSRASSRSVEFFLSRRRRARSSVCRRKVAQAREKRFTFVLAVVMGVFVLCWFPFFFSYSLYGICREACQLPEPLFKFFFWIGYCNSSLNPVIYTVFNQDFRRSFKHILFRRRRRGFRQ
Tyrosine 3-monooxygenase (Rattus norvegicus), sequence (P04177 whole entry): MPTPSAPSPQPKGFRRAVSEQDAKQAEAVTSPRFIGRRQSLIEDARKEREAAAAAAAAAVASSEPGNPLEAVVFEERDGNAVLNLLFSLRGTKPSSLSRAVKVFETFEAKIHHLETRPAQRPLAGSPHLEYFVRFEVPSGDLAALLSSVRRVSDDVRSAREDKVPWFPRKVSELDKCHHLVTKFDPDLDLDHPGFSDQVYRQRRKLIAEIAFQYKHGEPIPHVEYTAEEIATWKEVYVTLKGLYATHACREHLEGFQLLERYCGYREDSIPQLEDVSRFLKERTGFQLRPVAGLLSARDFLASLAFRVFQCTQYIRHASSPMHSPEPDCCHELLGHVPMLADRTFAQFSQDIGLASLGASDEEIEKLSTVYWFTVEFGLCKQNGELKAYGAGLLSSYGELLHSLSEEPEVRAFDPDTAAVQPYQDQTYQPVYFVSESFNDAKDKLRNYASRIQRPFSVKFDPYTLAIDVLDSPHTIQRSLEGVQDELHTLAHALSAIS

CCCN1CCO[C@@H]2c3cc(O)ccc3CC[C@H]21 [NAXAGOLIDE]
Change [1]: 11% | Change [2]: -91% | Change [3]: -30% | Change [4]: -95% | Change [5]: -38% | Change [6]: -80% | Change [7]: -57% | Change [8]: -43% | Change [9]: 10% | Change [10]: 34% | Change [11]: -42% | Change [12]: 13% | Change [13]: 31% | Change [14]: -22% | Change [15]: -1% | Change [16]: -19% | Change [17]: 30% | Change [18]: -73% | Change [19]: -17% | Change [20]: -93% | Change [21]: -39% | Change [22]: -14% | Change [23]: 30% | Change [24]: -2% | Change [25]: -57% | Change [26]: 22%
